Data: ChEMBL document CHEMBL2176895, “Bacterial reduction as means for colonic drug delivery: can other chemical groups provide an alternative to the azo bond?” (J Med Chem, 2012)

Legend:
[1] = Drug metabolism in Sprague-Dawley rat cecal contents assessed as colonic bacteria-mediated rate for final reduction product formation relative to sulfasalazine reduction rate; type: ADME
Method in brief: (§1)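 The reduction was followed by reversed-phase HPLC with photodiode-array detection on a C18 column at 30 °C and 1 mL/min. Elution used a gradient of methanol against 50 mM potassium phosphate buffer, pH 6.8, containing 0.1% tetrabutylammonium hydroxide.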

[2] = Drug metabolism in Sprague-Dawley rat cecal contents assessed as accumulation of colonic bacteria-mediated final reduction product level at 2 mM; type: ADME; details: 2000 µM; method in brief: as §1

| Ratio [1] | Drug metabolism [2] | SMILES |
| --- | --- | --- |
| 0.724 |  | CN(C)c1ccc([N+](=O)[O-])cc1C(=O)O |
| 0.45 | Active | O=C(O)c1cc([N+](=O)[O-])ccc1O |
|  | Active | O=C(O)c1cc(SSc2ccc(O)c(C(=O)O)c2)ccc1O |
| 0.603 |  | Cc1ccc([N+](=O)[O-])cc1C(=O)O |
| 1.013 |  | O=C(O)c1cc([N+](=O)[O-])ccc1Cl |
| 0.113 |  | O=C(O)c1ccc([N+](=O)[O-])cc1C(=O)O |
| 0.128 |  | O=C(O)c1cc(C(=O)O)cc([N+](=O)[O-])c1 |
| 1.222 |  | O=C(O)c1cc([N+](=O)[O-])cc(C(F)(F)F)c1 |
| 0.759 |  | O=C(O)c1cccc([N+](=O)[O-])c1 |
|  | Active | O=C(O)c1cc(/N=N/c2ccc(O)c(C(=O)O)c2)ccc1O [OLSALAZINE] |
